Data as given in ChEMBL document CHEMBL1833896, “Acylglycinamides as inhibitors of glycine transporter type 1” (Bioorg Med Chem Lett, 2011).

Legend:
[1] = Intrinsic clearance in human microsomes; type: ADME, Microsome
[2] = Lipophilicity, log D of the compound; type: physicochemical; conditions: chromatographic hydrophobicity index (CHI) method
Method in brief: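 Lipophilicity was measured by a chromatographic method.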

[3] = Intrinsic clearance in rat microsomes; type: ADME, Microsome
[4] = Oral bioavailability in rat; type: ADME, organism-based; conditions: in vivo
Rattus norvegicus = organism: Rattus norvegicus; assay: Liver blood flow in rat; type: ADME, organism-based
[5] = Ratio of drug level in brain to blood in rat; type: ADME, tissue-based; conditions: read-out: BBR

Structure (SMILES) | CL [1] [mL/min/g] | logD [2] | CL [3] [mL/min/g] | bioavailability [4] [%] | QH (Rattus norvegicus) [%] | Kp [5]
O=C(CN(CC1CC1)C(=O)c1ccc(-c2ccccn2)cc1)Nc1cc(F)cc(F)c1 | < 0.5 | 3.1 | 5 |  |  | 
O=C(CN(C(=O)c1ccc(-c2ccccn2)cc1)C1CCCC1)Nc1cc(F)cc(F)c1 | 1.9 | 3.4 | 3.7 |  |  | 
CC(C)N(CC(=O)Nc1cc(F)cc(F)c1)C(=O)c1ccc(-c2ccccn2)cc1 | < 0.5 | 3 | 1.8 |  |  | 
O=C(CN(C(=O)c1ccc(-c2ccccn2)cc1)C1CCOCC1)Nc1cc(F)cc(F)c1 | < 0.5 | 2.5 | 0.6 | 25 | 75 | 0.2
CCC(C)N(CC(=O)Nc1cc(F)cc(F)c1)C(=O)c1ccc(-c2ccccn2)cc1 (configuration not stated) | 4.3 | 3.3 | 3.8 |  |  | 
O=C(CN(CC1CCC1)C(=O)c1ccc(-c2ccccn2)cc1)Nc1cc(F)cc(F)c1 | 2 | 3.5 | 4.8 |  |  | 
COCC(C)N(CC(=O)Nc1cc(F)cc(F)c1)C(=O)c1ccc(-c2ccccn2)cc1 (configuration not stated) | 5.8 | 3 | 4.2 |  |  | 
COCCN(CC(=O)Nc1cc(F)cc(F)c1)C(=O)c1ccc(-c2ccccn2)cc1 | 1.5 |  | 3 |  |  | 
CCC(COC)N(CC(=O)Nc1cc(F)cc(F)c1)C(=O)c1ccc(-c2ccccn2)cc1 (configuration not stated) | 9.6 | 3.3 | 6.7 |  |  | 
O=C(CN(C(=O)c1ccc(-c2ccccn2)cc1)C1CCOC1)Nc1cc(F)cc(F)c1 (configuration not stated) | 3.9 | 2.5 | 3.2 |  |  | 
COc1ccc(C(=O)N(CC(=O)Nc2cc(F)cc(F)c2)C2CCCCC2)cc1 |  | 3.7 |  |  |  | 
CN1CCC(C(=O)N(CC(=O)Nc2cc(F)cc(F)c2)C2CCCCC2)CC1 |  | 1.8 |  |  |  | 
O=C(CN(C(=O)C1CCOCC1)C1CCCCC1)Nc1cc(F)cc(F)c1 |  | 3 |  |  |  | 
O=C(CN(C(=O)c1cccnc1)C1CCCCC1)Nc1cc(F)cc(F)c1 |  | 2.7 |  |  |  | 
Cn1ccc(C(=O)N(CC(=O)Nc2cc(F)cc(F)c2)C2CCCCC2)n1 |  | 3 |  |  |  | 
CN(C)CCOc1ccc(C(=O)N(CC(=O)Nc2cc(F)cc(F)c2)C2CCCCC2)cc1 |  | 2.4 |  |  |  | 
O=C(CN(C(=O)c1ccc(-n2ccnc2)cc1)C1CCCCC1)Nc1cc(F)cc(F)c1 | 6.1 | 2.7 | 1.2 |  |  | 
O=C(CN(C(=O)c1ccc(N2CCCC2)nc1)C1CCCCC1)Nc1cc(F)cc(F)c1 |  | 3.6 |  |  |  | 
O=C(CN(C(=O)c1ccc(N2CCCC2)cc1)C1CCCCC1)Nc1cc(F)cc(F)c1 |  | 4.5 |  |  |  | 
O=C(CN(C(=O)c1ccc(-c2ccccn2)cc1)C1CCCCC1)Nc1cc(F)cc(F)c1 | 5.2 | 3.7 | 15.4 |  |  | 
COc1ccc(C(=O)N(Cc2[nH]ncc2-c2ccccc2)C2CCCCC2)cc1 |  | 3.1 |  |  |  | 
COc1ccc(C(=O)N(Cc2c(C)noc2-c2ccccc2)C2CCCCC2)cc1 |  | 4.1 |  |  |  | 
COc1ccc(C(=O)N(Cc2csc(-c3ccccc3)n2)C2CCCCC2)cc1 |  | 4.6 |  |  |  | 
COc1ccc(C(=O)N(Cc2c[nH]c(-c3ccccc3)n2)C2CCCCC2)cc1 |  | 2.9 |  |  |  | 
COc1ccc(C(=O)N(Cc2cn(-c3ccccc3)nn2)C2CCCCC2)cc1 |  | 3.5 |  |  |  | 
COc1ccc(C(=O)N(Cc2ccc(-c3ccc(Cl)cc3)o2)C2CCCCC2)cc1 |  | 5 |  |  |  | 
COc1ccc(C(=O)N(Cc2cc(-c3ccccc3)on2)C2CCCCC2)cc1 |  | 4.2 |  |  |  | 
CC(C)CN(CC(=O)Nc1cc(F)cc(F)c1)C(=O)c1ccc(-c2ccccn2)cc1 | 1.3 | 3.3 | 4.9 |  |  | 
O=C(CN(C(=O)c1ccc(-c2ccccn2)cc1)C1CCCOC1)Nc1cc(F)cc(F)c1 (racemic) | 2.9 | 2.7 | 2 | 15 | 75 | 0.2
